Measured values as given in ChEMBL document CHEMBL1136049, “Synthesis of syn- and anti-1-amino-3-[18F]fluoromethyl-cyclobutane-1-carboxylic acid (FMACBC), potential PET ligands for tumor detection” (J Med Chem, 2002).

Legend:
Rattus norvegicus [1] = species: Rattus norvegicus; assay: Radioactivity distribution in heart of normal fischer rat after injection of anti-[18F]FMACBC after 30 min.; assay type: ADME, organism-based; details: in vivo, 0.5 h
Outline: (§1)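 Male Fischer 344 rats (200–250 g), normal, fed ad libitum, given ~85 μCi of 18F tracer in 0.3 mL sterile water IV through a tail vein catheter. Anesthesia was ketamine:xylazine IM. Groups of four were killed at 5, 30, 60 and 120 min. Tissues were weighed and gamma-counted against dose standards, decay-corrected, and expressed as mean % injected dose per gram.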

Rattus norvegicus [2] = species: Rattus norvegicus; assay: Radioactivity distribution in blood of tumor-bearing fischer rat after injection of syn-[18F]-FMACBC after 5 min; assay type: ADME, organism-based; details: in vivo
Outline: (§2)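 Male Fischer 344 rats carrying intracranial rat 9L gliosarcoma, made by stereotaxic injection of 4 × 10^4 cells 17–19 days before. Awake restrained rats received ~35 μCi of 18F tracer in 0.3 mL sterile water IV by tail vein and were killed at 5, 60 or 120 min, n = 3–5. Tissues were weighed, gamma-counted, decay-corrected and expressed as % injected dose per gram.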

Rattus norvegicus [3] = species: Rattus norvegicus; assay: Radioactivity distribution in testis of tumor-bearing fischer rat after injection of syn-[18F]-FMACBC after 60 min; assay type: ADME, organism-based; details: in vivo, 1 h
Outline: (§3)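 Male Fischer 344 rats with intracranial 9L gliosarcoma (4 × 10^4 cells stereotaxically implanted; used 17–19 days after implantation). About 35 μCi tracer in 0.3 mL sterile water was given by tail vein to awake, restrained rats. Rats were killed at 5, 60 or 120 min. Tissues, tumor and contralateral brain were weighed and gamma counted, decay-corrected, and expressed as %ID/g; n = 3–5 per time point.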

Rattus norvegicus [4] = species: Rattus norvegicus; assay: Radioactivity distribution in spleen of normal fischer rat after injection of anti-[18F]FMACBC after 5 min.; assay type: ADME, organism-based; details: in vivo
Outline: (§4)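 Normal male Fischer 344 rats (200–250 g) were anesthetised with ketamine:xylazine i.m. and given about 85 μCi tracer in 0.3 mL sterile water via a tail vein catheter. Groups of four were killed at 5, 30, 60 and 120 min. Selected tissues were weighed and gamma counted with dose standards, decay-corrected, and expressed as mean %ID/g.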

Rattus norvegicus [5] = species: Rattus norvegicus; assay: Radioactivity distribution in heart of tumor-bearing fischer rat after injection of syn-[18F]-FMACBC after 120 min; assay type: ADME, organism-based; details: in vivo, 2 h; outline: as §2
Rattus norvegicus [6] = species: Rattus norvegicus; assay: Radioactivity distribution in muscle of normal fischer rat after injection of syn-[18F]-FMACBC after 60 min.; assay type: ADME, organism-based, Muscle tissue; details: in vivo, 1 h; outline: as §4
Rattus norvegicus [7] = species: Rattus norvegicus; assay: Radioactivity distribution in pancreas of tumor-bearing fischer rat after injection of anti-[18F]FMACBC after 60 min; assay type: ADME, organism-based; details: in vivo, 1 h; outline: as §3
Rattus norvegicus [8] = species: Rattus norvegicus; assay: Radioactivity distribution in tumor of tumor-bearing fischer rat after injection of syn-[18F]-FMACBC after 5 min; assay type: ADME, organism-based; details: in vivo; outline: as §3
Rattus norvegicus [9] = species: Rattus norvegicus; assay: Radioactivity distribution in brain of tumor-bearing fischer rat after injection of syn-[18F]-FMACBC after 120 min; assay type: ADME, organism-based; details: in vivo, 2 h; outline: as §2
Rattus norvegicus [10] = species: Rattus norvegicus; assay: Radioactivity distribution in kidney of tumor-bearing fischer rat after injection of anti-[18F]FMACBC after 120 min; assay type: ADME, organism-based; details: in vivo, 2 h; outline: as §2
Rattus norvegicus [11] = species: Rattus norvegicus; assay: Radioactivity distribution in liver of normal fischer rat after injection of anti-[18F]FMACBC after 120 min.; assay type: ADME, organism-based; details: in vivo, 2 h; outline: as §1
Rattus norvegicus [12] = species: Rattus norvegicus; assay: Radioactivity distribution in bone of tumor-bearing fischer rat after injection of syn-[18F]-FMACBC after 60 min; assay type: ADME, organism-based, Bone element; details: in vivo, 1 h; outline: as §2
Rattus norvegicus [13] = species: Rattus norvegicus; assay: Radioactivity distribution in muscle of normal fischer rat after injection of anti-[18F]FMACBC after 60 min.; assay type: ADME, organism-based, Muscle tissue; details: in vivo, 1 h; outline: as §4
Rattus norvegicus [14] = species: Rattus norvegicus; assay: Radioactivity distribution in pancreas of normal fischer rat after injection of syn-[18F]-FMACBC after 120 min.; assay type: ADME, organism-based; details: in vivo, 2 h; outline: as §4
Rattus norvegicus [15] = species: Rattus norvegicus; assay: Radioactivity distribution in liver of tumor-bearing fischer rat after injection of syn-[18F]-FMACBC after 120 min; assay type: ADME, organism-based; details: in vivo, 2 h; outline: as §3
Rattus norvegicus [16] = species: Rattus norvegicus; assay: Radioactivity distribution in pancreas of normal fischer rat after injection of anti-[18F]FMACBC after 120 min.; assay type: ADME, organism-based; details: in vivo, 2 h; outline: as §4
Rattus norvegicus [17] = species: Rattus norvegicus; assay: Radioactivity distribution in lung of normal fischer rat after injection of anti-[18F]FMACBC after 60 min.; assay type: ADME, organism-based; details: in vivo, 1 h; outline: as §4
Rattus norvegicus [18] = species: Rattus norvegicus; assay: Radioactivity distribution in liver of tumor-bearing fischer rat after injection of anti-[18F]FMACBC after 5 min; assay type: ADME, organism-based; details: in vivo; outline: as §3
Rattus norvegicus [19] = species: Rattus norvegicus; assay: Radioactivity distribution in pancreas of normal fischer rat after injection of anti-[18F]FMACBC after 30 min.; assay type: ADME, organism-based; details: in vivo, 0.5 h; outline: as §4
Rattus norvegicus [20] = species: Rattus norvegicus; assay: Radioactivity distribution in testis of normal fischer rat after injection of anti-[18F]FMACBC after 5 min.; assay type: ADME, organism-based; details: in vivo; outline: as §4
Rattus norvegicus [21] = species: Rattus norvegicus; assay: Radioactivity distribution in lung of tumor-bearing fischer rat after injection of syn-[18F]-FMACBC after 60 min; assay type: ADME, organism-based; details: in vivo, 1 h; outline: as §3
Rattus norvegicus [22] = species: Rattus norvegicus; assay: Radioactivity distribution in brain of normal fischer rat after injection of syn-[18F]-FMACBC after 5 min.; assay type: ADME, organism-based; details: in vivo; outline: as §1
Rattus norvegicus [23] = species: Rattus norvegicus; assay: Radioactivity distribution in brain of normal fischer rat after injection of anti-[18F]FMACBC after 60 min.; assay type: ADME, organism-based; details: in vivo, 1 h; outline: as §1
Rattus norvegicus [24] = species: Rattus norvegicus; assay: Radioactivity distribution in bone of normal fischer rat after injection of syn-[18F]-FMACBC after 120 min.; assay type: ADME, organism-based, Bone element; details: in vivo, 2 h; outline: as §1
Rattus norvegicus [25] = species: Rattus norvegicus; assay: Radioactivity distribution in kidney of tumor-bearing fischer rat after injection of syn-[18F]-FMACBC after 60 min; assay type: ADME, organism-based; details: in vivo, 1 h; outline: as §2
Rattus norvegicus [26] = species: Rattus norvegicus; assay: Radioactivity distribution in testis of normal fischer rat after injection of anti-[18F]FMACBC after 30 min.; assay type: ADME, organism-based; details: in vivo, 0.5 h; outline: as §4
Rattus norvegicus [27] = species: Rattus norvegicus; assay: Radioactivity distribution in blood of normal fischer rat after injection of anti-[18F]FMACBC after 30 min.; assay type: ADME, organism-based; details: in vivo, 0.5 h; outline: as §1
Rattus norvegicus [28] = species: Rattus norvegicus; assay: Radioactivity distribution in kidney of normal fischer rat after injection of anti-[18F]FMACBC after 30 min.; assay type: ADME, organism-based; details: in vivo, 0.5 h; outline: as §1
Rattus norvegicus [29] = species: Rattus norvegicus; assay: Radioactivity distribution in bone of normal fischer rat after injection of syn-[18F]-FMACBC after 30 min.; assay type: ADME, organism-based, Bone element; details: in vivo, 0.5 h; outline: as §1
Rattus norvegicus [30] = species: Rattus norvegicus; assay: Radioactivity distribution in bone of normal fischer rat after injection of syn-[18F]-FMACBC after 5 min.; assay type: ADME, organism-based, Bone element; details: in vivo; outline: as §1
Rattus norvegicus [31] = species: Rattus norvegicus; assay: Radioactivity distribution in lung of tumor-bearing fischer rat after injection of syn-[18F]-FMACBC after 120 min; assay type: ADME, organism-based; details: in vivo, 2 h; outline: as §3
Rattus norvegicus [32] = species: Rattus norvegicus; assay: Radioactivity distribution in testis of tumor-bearing fischer rat after injection of anti-[18F]FMACBC after 60 min; assay type: ADME, organism-based; details: in vivo, 1 h; outline: as §3
Rattus norvegicus [33] = species: Rattus norvegicus; assay: Radioactivity distribution in heart of tumor-bearing fischer rat after injection of syn-[18F]-FMACBC after 60 min; assay type: ADME, organism-based; details: in vivo, 1 h; outline: as §2
Rattus norvegicus [34] = species: Rattus norvegicus; assay: Radioactivity distribution in brain of normal fischer rat after injection of syn-[18F]-FMACBC after 30 min.; assay type: ADME, organism-based; details: in vivo, 0.5 h; outline: as §1
Rattus norvegicus [35] = species: Rattus norvegicus; assay: Radioactivity distribution in muscle of normal fischer rat after injection of anti-[18F]FMACBC after 5 min.; assay type: ADME, organism-based, Muscle tissue; details: in vivo; outline: as §4
Rattus norvegicus [36] = species: Rattus norvegicus; assay: Radioactivity distribution in tumor of tumor-bearing fischer rat after injection of syn-[18F]-FMACBC after 60 min; assay type: ADME, organism-based; details: in vivo, 1 h; outline: as §3
Rattus norvegicus [37] = species: Rattus norvegicus; assay: Radioactivity distribution in liver of normal fischer rat after injection of anti-[18F]FMACBC after 5 min.; assay type: ADME, organism-based; details: in vivo; outline: as §1
Rattus norvegicus [38] = species: Rattus norvegicus; assay: Radioactivity distribution in bone of normal fischer rat after injection of anti-[18F]FMACBC after 30 min.; assay type: ADME, organism-based, Bone element; details: in vivo, 0.5 h; outline: as §1
Rattus norvegicus [39] = species: Rattus norvegicus; assay: Radioactivity distribution in brain of tumor-bearing fischer rat after injection of syn-[18F]-FMACBC after 60 min; assay type: ADME, organism-based; details: in vivo, 1 h; outline: as §2
Rattus norvegicus [40] = species: Rattus norvegicus; assay: Radioactivity distribution in lung of tumor-bearing fischer rat after injection of anti-[18F]FMACBC after 5 min; assay type: ADME, organism-based; details: in vivo; outline: as §3
Rattus norvegicus [41] = species: Rattus norvegicus; assay: Radioactivity distribution in pancreas of normal fischer rat after injection of anti-[18F]FMACBC after 60 min.; assay type: ADME, organism-based; details: in vivo, 1 h; outline: as §4

N[C@]1(C(=O)O)C[C@@H](CF)C1
ID/g (Rattus norvegicus [1]): 0.68%
ID/g (Rattus norvegicus [2]): 0.44%
ID/g (Rattus norvegicus [3]): 0.22%
ID/g (Rattus norvegicus [4]): 1.03%
ID/g (Rattus norvegicus [5]): 0.33%
ID/g (Rattus norvegicus [6]): 0.61%
ID/g (Rattus norvegicus [7]): 2.48%
ID/g (Rattus norvegicus [8]): 1.16%
ID/g (Rattus norvegicus [9]): 0.27%
ID/g (Rattus norvegicus [10]): 0.79%
ID/g (Rattus norvegicus [11]): 0.48%
ID/g (Rattus norvegicus [12]): 0.12%
ID/g (Rattus norvegicus [13]): 0.61%
ID/g (Rattus norvegicus [14]): 3.88%
ID/g (Rattus norvegicus [15]): 0.25%
ID/g (Rattus norvegicus [16]): 4.09%
ID/g (Rattus norvegicus [17]): 0.41%
ID/g (Rattus norvegicus [18]): 0.87%
ID/g (Rattus norvegicus [19]): 4.13%
ID/g (Rattus norvegicus [20]): 0.24%
ID/g (Rattus norvegicus [21]): 0.31%
ID/g (Rattus norvegicus [22]): 0.26%
ID/g (Rattus norvegicus [23]): 0.25%
ID/g (Rattus norvegicus [24]): 0.32%
ID/g (Rattus norvegicus [25]): 0.42%
ID/g (Rattus norvegicus [26]): 0.25%
ID/g (Rattus norvegicus [27]): 0.39%
ID/g (Rattus norvegicus [28]): 0.67%
ID/g (Rattus norvegicus [29]): 0.32%
ID/g (Rattus norvegicus [30]): 0.7%
ID/g (Rattus norvegicus [31]): 0.26%
ID/g (Rattus norvegicus [32]): 0.26%
ID/g (Rattus norvegicus [33]): 0.44%
ID/g (Rattus norvegicus [34]): 0.24%
ID/g (Rattus norvegicus [35]): 0.46%
ID/g (Rattus norvegicus [36]): 1.59%
ID/g (Rattus norvegicus [37]): 0.81%
ID/g (Rattus norvegicus [38]): 0.31%
ID/g (Rattus norvegicus [39]): 0.23%
ID/g (Rattus norvegicus [40]): 0.55%
ID/g (Rattus norvegicus [41]): 3.83%
